Screening results (PubChem BioAssay)
KCNQ1 inh = human KCNQ1 channel inhibition. B-score at 10 µM. 1.3% of 310,000 active. AID 2642. CHO-K1 KCNQ1, FluxOR thallium flux fluorescence; hits give high values;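 active = compounds whose thallium flux B-score, printed positive for inhibition, exceeds three library SD while starting fluorescence stays within three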;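 also: channel opened by potassium depolarization with thallium stimulus after 20 min compound exposure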
KCNK9 block = human KCNK9 channel inhibition | Q9NPC2 | HEK293 KCNK9, FluxOR thallium flux fluorescence; hits give low values | B-score at 10 µM | 1.2% of 310,000 active | AID 488922;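 active = ratio B-score over 3 SD below the library mean, with starting fluorescence within 5 SD of its mean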;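 also: negative B-score means less thallium flux so channel inhibition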
hERG protect = shields human hERG channel from block by proarrhythmic agents; AID 1511; CHO-hERG, FluxOR thallium flux, dofetilide IC70 present; 0.51% of 310,000 active; activation (rescue from dofetilide block), less the hit threshold, % at 10 µM;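 active = activation above the mean of controls blocked by dofetilide plus 5 SD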;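 also: thallium influx through hERG after potassium depolarization seen as dye fluorescence rise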
Target sequence (Q12809 whole entry, looked up): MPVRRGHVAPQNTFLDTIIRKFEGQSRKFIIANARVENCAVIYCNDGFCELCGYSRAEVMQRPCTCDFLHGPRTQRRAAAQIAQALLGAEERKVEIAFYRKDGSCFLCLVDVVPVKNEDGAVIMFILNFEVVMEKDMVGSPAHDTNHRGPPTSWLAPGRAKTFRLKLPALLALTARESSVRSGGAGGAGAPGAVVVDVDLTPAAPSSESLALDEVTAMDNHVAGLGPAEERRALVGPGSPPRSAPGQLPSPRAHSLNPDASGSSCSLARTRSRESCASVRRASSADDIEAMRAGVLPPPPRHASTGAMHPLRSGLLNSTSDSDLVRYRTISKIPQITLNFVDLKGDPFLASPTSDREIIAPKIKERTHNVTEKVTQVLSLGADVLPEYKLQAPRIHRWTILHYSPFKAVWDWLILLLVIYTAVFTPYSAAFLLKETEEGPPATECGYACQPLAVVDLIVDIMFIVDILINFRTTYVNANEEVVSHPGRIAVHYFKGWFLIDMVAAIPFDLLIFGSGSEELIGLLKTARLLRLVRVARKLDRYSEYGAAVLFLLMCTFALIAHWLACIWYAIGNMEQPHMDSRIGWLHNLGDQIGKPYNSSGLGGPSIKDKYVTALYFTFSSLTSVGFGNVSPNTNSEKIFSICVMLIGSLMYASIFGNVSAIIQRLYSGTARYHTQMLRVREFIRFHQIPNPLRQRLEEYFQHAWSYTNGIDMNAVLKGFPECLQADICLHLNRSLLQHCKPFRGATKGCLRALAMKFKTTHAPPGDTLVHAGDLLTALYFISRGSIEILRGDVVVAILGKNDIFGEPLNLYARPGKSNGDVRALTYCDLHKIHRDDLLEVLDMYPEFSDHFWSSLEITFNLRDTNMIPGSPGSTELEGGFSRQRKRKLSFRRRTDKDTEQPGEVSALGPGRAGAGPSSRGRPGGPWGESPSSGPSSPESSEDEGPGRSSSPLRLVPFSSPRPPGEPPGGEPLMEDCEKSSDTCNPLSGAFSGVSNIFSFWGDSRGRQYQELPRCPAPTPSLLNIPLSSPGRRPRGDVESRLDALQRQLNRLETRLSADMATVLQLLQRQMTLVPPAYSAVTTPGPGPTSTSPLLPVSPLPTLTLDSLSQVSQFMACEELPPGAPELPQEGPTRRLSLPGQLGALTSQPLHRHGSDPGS
KCNQ1 pot = potentiators or activators of human KCNQ1 potassium channel; AID 2648; CHO-K1 KCNQ1, thallium flux FluxOR fluorescence; hits give high values; 0.35% of 310,000 active; B-score at 10 µM;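 active = fluorescence ratio B-score, a plate-corrected score, at least three library SD, with initial intensity B-score within 5 SD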
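Schedule – 37 °C overnight plating, 90-min dark dye load, 20-min compound pretreatment · System – stable KCNQ1 CHO-K1 line · Probe or stimulus – thallium- and potassium-containing depolarizing buffer · Measured by – kinetic FluxOR fluorescence, 10 s baseline plus 110 s post-stimulus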
KCNK3 inh = human KCNK3 channel inhibition, primary screen. CHO-KCNK3 thallium flux, FluxOR fluorescence; hits give low values. B-score at 10 µM. 0.84% of 340,000 active;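 active = B-score under library mean minus 4 SD, starting fluorescence ratio at most library mean plus 5 SD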;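 also: more negative B-score means stronger inhibition of thallium flux through KCNK3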
Active calls of the source: *; i = inactive; / = not tested or not shown. In the library only some 3.1% were active in any assay of this set; here they are far more common.

SMILES | KCNQ1 inh | KCNK9 block | hERG protect | KCNQ1 pot | KCNK3 inh
CC1(C)C(=O)CC[C@]2(C)C3C(=O)C=C4[C@H]5C[C@@](C)(C(=O)O)CC[C@]5(C)CC[C@]4(C)[C@]3(C)CC[C@@H]12 (stereo partly specified) | i | i | -10 | i | i
Cc1cc(=O)oc2c3c(cc(OCC(=O)NCC4CCC(C(=O)O)CC4)c12)OC(C)(C)CC3 (stereo unspecified) | i | i | -4 | i | i
O=C1C(=O)N(CCN2CCOCC2)C(c2cccnc2)/C1=C(/O)c1ccc(Cl)cc1 (stereo unspecified) | i | i | 5.5* | i | i
CC[N+](C)(C)CC/C=C1/c2ccccc2Sc2ccc(Cl)cc21 | i | i | -6 | i | i
O=S(=O)(Nc1nc2ccccc2nc1Cl)c1ccc(Br)cc1 | 9* | i | -10 | i | i
O=C(NC1CC2CCCC(C1)N2C(=O)Nc1ccc(Cl)c(C(F)(F)F)c1)C1CC1 (stereo unspecified) | i | i | -14 | i | i
O=c1c(C(c2ccc(O)cc2)c2c(O)nc3n(c2=O)CCS3)c(O)nc2n1CCS2 | i | i | 6.7* | i | i
NS(=O)(=O)c1cccc(NC(=O)c2cc(=O)c3ccccc3o2)c1 | i | i | -4 | i | i
Cc1ccc(F)c(NC(=O)c2ccc(Cn3cc(Cl)cn3)cc2)c1 | i | i | -10 | i | i
CCCCC1(c2ccc(F)cc2)NC(=O)N(CC(=O)Nc2ccc(N3CCOCC3)cc2)C1=O (stereo unspecified) | / | / | / | / | i
COc1ccc(OC)c2cc3ccccc3cc12 | / | / | / | / | -12*
COc1cccc(OC)c1OCc1cc(C2C3CCCC=C3C(C#N)=C(N)C2(C#N)C#N)c(C)cc1C (stereo unspecified) | 7* | i | -4 | i | i
CCOc1ccc(C(=O)Nc2ccc(S(=O)(=O)N3CCN(C)CC3)cc2)cc1 | i | i | -3 | i | i
CC(C)NC(=S)NC(c1ccccc1)(c1ccccc1)c1ccccc1 | 10* | i | -4 | i | i
CNc1ccccc1C(=O)OC(C)C(=O)Nc1ccc(Cl)cn1 (stereo unspecified) | i | i | -8 | 12* | i
CC1CCCN(c2ccc(C(=O)Nc3ccc4c(c3)OCO4)cc2[N+](=O)[O-])C1 (stereo unspecified) | 6* | i | -7 | i | i
Cc1ccc(NC(=O)C(C)c2cccc(C(=O)c3ccccc3)c2)cc1O (stereo unspecified) | 8* | i | -15 | i | i
CCN(CC(=O)Nc1c(F)cccc1F)C(=O)c1ccc(C)c(S(=O)(=O)N2CCCCC2)c1 | i | i | -15 | i | i
COc1cc(/C=C(\C#N)C(=O)NCCc2ccccc2)cc(OC)c1O | i | i | -9 | i | i
CCCCSc1nc(NCc2ccco2)c2c3c(sc2n1)COC(C)(C)C3 | 6* | i | -18 | i | i
COc1ccc(S(=O)(=O)Nc2cccc3c2O[C@H](CN(C)C(=O)Nc2ccccc2)[C@@H](C)CN([C@H](C)CO)C3=O)cc1 | / | / | / | / | i
FC(F)(F)Oc1ccc(NC(=S)Nc2ccc(OC(F)(F)F)cc2)cc1 | 10* | i | -18 | i | i
CC(C)Sc1ncnc2[nH]ncc12 | / | / | / | / | i
O=[N+]([O-])c1ccc(NC(=S)NCCc2ccc(Cl)cc2)cc1 | 8* | i | -14 | i | i
CN(C(=O)c1ccccc1-c1ncc[nH]1)C1CCCN(Cc2ccccc2F)C1 (stereo unspecified) | i | i | -10 | i | i
SMILES | KCNQ1 inh | KCNK9 block | hERG protect | KCNQ1 pot | KCNK3 inh
CCCCOc1ccc(C(=O)N/N=C/c2ccc(OCCN3CCCCC3)c(OC)c2)cc1 | 6* | i | -15 | i | i
S=c1[nH]nc(COc2ccccc2)n1/N=C/c1ccc(Cl)cc1 | i | i | -2 | i | i
N#Cc1ccc(C(=O)NC(=S)N2CCN(C=O)CC2)cc1 | / | / | / | / | i
C=CCCCN(Cc1ccccc1)S(=O)(=O)c1ccccc1Br | i | -7.7* | -17 | i | i
O=c1c2cccnc2n(-c2ccccc2)n1Cc1ccc(Cl)cc1 | i | i | -8 | 14* | i
CCN(CC)S(=O)(=O)c1ccc(N2CCOCC2)c(NC(=O)c2cccc3ccccc23)c1 | i | i | -14 | i | i
CC(C)OC(=O)c1c2nc3ccccc3nc2n2c1[nH]c(=O)c1ccccc12 | i | i | 43* | 81* | /
CCCCN(C)C(=O)CCCc1c[nH]c2ccccc12 | i | -7.8* | -9 | i | i
COc1ccc(C(C)=O)c(Oc2ccc(S(=O)(=O)N3CCOCC3)cn2)c1 | / | / | / | / | i
C/C(=N\NC(=O)c1nnn(-c2nonc2N)c1CN(C)c1ccccc1)c1ccccn1 | i | -7.6* | -10 | i | i
COc1ccc(-c2oc3cccnc3c2C#CC2(O)CCCCC2)cc1 | 6* | i | -5 | i | i
COc1ccc(C(=O)NC(=S)Nc2ccc(CN3CCCCC3)cc2)cc1Cl | i | i | -23 | i | i
COc1ccccc1N1CCN(C2CCCN(C(=O)CCc3c(C)noc3C)C2)CC1 (stereo unspecified) | i | i | -10 | i | i
CC(C)Cn1c(N)c(C(=O)COC(=O)c2cc(-c3ccco3)nc3ccccc23)c(=O)n(C)c1=O | i | i | -12 | i | i
CCC(Oc1ccccc1)C(=O)Nc1ccc(-c2nnc(-c3ccco3)o2)cc1 (stereo unspecified) | i | -7.3* | -9 | i | i
CC(Oc1ccccc1)C(=O)Nc1ccc(C(N)=O)cc1 (stereo unspecified) | i | i | -1 | i | i
O=C(C1CC1)N1CCc2sccc2C1c1ccc(Cl)cc1 (stereo unspecified) | 6* | i | -3 | i | i
COc1cccc(NC(=O)N2CCC(NC(=O)C(Cc3ccccc3F)NC(C)=O)CC2)c1 (stereo unspecified) | i | i | -15 | i | i
O=S1(=O)C=C(Oc2ccc(F)cc2)c2ccccc21 | i | i | -7 | i | i
CCC(C)N1CCN(C(=O)c2cc(OC)cc(OC)c2)CC1 (stereo unspecified) | i | i | 5.2* | i | i
Cc1cccc(NC(=O)c2ccc(C)c(S(=O)(=O)N3CCOCC3)c2)n1 | / | / | / | / | i
COc1ccc(C(=O)C(/C=N/O)=N/Nc2ccc(F)cc2)cc1 | 10* | i | -9 | i | i
COc1ccccc1C(=O)N1[C@@H](C(C)C)COc2cc(Br)ccc2S1(=O)=O | / | / | / | / | i
O=C(Oc1c(Br)cc([N+](=O)[O-])cc1Br)c1cccnc1 | 7* | i | -13 | i | i
CC(C)(C)OC1NS(=O)(=O)OCC1NCOC(Cl)(Cl)Cl (stereo unspecified) | i | i | -3 | i | i
CC(C)c1ccc(NC(=O)COC(=O)[C@@H]2CCCN2C(=O)c2cccs2)cc1 | / | / | / | / | i
CC(C)Oc1cccc(C(=O)NC(=S)Nc2cccc(C(F)(F)F)c2)c1 | i | i | -7 | i | i
CCN1C=C(Cc2cccs2)C2=C(C1)C(c1cccs1)C(C#N)=C(N)O2 (stereo unspecified) | i | -7.4* | -24 | i | -9*
